Data set [1] has as its target Sodium-dependent serotonin transporter (Homo sapiens, UniProt P31645). The data set can be described thus: Binding affinity to human SERT.
Data set [2] addresses Sodium-dependent noradrenaline transporter (Homo sapiens, UniProt P23975). Put plainly: Binding affinity to human NET. An outline of the steps:
(§1)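 Human NET and DAT Ki values from one experiment run in triplicate.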

Data set [3] deals with Sodium-dependent dopamine transporter (Homo sapiens, UniProt Q01959). The data set can be described thus: Binding affinity to human DAT. In outline:
as §1

In the next data set the target is Histamine H3 receptor (Homo sapiens, UniProt Q9Y5N1). The data set can be described thus: Binding affinity to human histamine H3 receptor.
The nature of data set [4]: Drug level in rat brain at 10 mg/kg, po after 3 hrs. In kind it is ADME, organism-based. Also noted: dose 10 mg/kg, route oral. The note with it: read-out: Drug uptake.
Data set [5] in a line: Plasma concentration in rat at 10 mg/kg, po after 1 hr. Format: ADME, organism-based. Set-up: dose 10 mg/kg, route oral.
Data set [6] can be described thus: Drug level in rat brain at 10 mg/kg, po after 1 hr. The note with it: read-out: Drug uptake. In kind it is ADME, organism-based. Also noted: dose 10 mg/kg, route oral.
The nature of data set [7]: Plasma concentration in rat at 10 mg/kg, po after 3 hrs. In kind it is ADME, organism-based. Also noted: dose 10 mg/kg, route oral.
A short description of data set [8]: Plasma concentration in rat at 10 mg/kg, po after 6 hrs. Format: ADME, organism-based. Set-up: dose 10 mg/kg, route oral.
Data set [9] in a line: Drug level in rat brain at 10 mg/kg, po after 6 hrs. Format: ADME, organism-based. Set-up: dose 10 mg/kg, route oral. The note with it: read-out: Drug uptake.
The target of data set [10] is Sodium-dependent serotonin transporter (Rattus norvegicus, UniProt P31652). Put plainly: Binding affinity to rat SERT.

Structures are written as SMILES.

What is called Ki is a measure of affinity in units of concentration, obtained from inhibition or displacement. A high value points to lower affinity.

Sequence of Sodium-dependent noradrenaline transporter (P23975 whole entry): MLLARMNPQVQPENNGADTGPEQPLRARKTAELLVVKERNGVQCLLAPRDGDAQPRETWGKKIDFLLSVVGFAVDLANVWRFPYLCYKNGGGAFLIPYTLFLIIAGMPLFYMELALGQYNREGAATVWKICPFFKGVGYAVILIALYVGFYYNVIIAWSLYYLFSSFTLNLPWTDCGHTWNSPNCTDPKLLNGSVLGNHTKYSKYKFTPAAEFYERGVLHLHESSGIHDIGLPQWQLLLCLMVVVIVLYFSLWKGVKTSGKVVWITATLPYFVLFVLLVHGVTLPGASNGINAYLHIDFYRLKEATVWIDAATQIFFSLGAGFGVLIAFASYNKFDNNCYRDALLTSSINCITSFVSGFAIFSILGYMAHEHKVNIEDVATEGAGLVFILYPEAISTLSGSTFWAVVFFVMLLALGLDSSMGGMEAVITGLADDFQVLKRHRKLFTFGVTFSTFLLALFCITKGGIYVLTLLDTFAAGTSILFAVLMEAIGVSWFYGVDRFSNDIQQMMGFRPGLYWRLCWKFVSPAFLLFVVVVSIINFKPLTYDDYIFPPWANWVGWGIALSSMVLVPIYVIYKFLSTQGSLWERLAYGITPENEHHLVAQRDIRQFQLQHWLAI
Sequence of Sodium-dependent dopamine transporter (Q01959 whole entry): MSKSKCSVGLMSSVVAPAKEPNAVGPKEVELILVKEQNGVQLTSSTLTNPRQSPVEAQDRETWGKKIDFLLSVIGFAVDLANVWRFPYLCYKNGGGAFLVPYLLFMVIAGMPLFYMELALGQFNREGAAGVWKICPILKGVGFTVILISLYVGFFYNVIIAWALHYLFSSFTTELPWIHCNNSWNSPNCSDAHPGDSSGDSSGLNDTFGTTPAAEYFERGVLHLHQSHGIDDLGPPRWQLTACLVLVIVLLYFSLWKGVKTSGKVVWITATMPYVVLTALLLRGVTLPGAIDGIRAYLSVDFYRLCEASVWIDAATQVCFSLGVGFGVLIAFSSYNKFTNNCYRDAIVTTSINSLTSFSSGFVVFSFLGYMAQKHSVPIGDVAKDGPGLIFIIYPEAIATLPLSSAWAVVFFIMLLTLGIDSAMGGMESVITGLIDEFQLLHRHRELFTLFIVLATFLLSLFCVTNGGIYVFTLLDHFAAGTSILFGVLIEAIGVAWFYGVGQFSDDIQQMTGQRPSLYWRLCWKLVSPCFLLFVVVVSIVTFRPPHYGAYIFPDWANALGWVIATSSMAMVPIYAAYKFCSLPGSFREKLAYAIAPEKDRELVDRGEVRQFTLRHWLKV
Sequence of Sodium-dependent serotonin transporter (Homo sapiens, UniProt P31645) (P31645 whole entry): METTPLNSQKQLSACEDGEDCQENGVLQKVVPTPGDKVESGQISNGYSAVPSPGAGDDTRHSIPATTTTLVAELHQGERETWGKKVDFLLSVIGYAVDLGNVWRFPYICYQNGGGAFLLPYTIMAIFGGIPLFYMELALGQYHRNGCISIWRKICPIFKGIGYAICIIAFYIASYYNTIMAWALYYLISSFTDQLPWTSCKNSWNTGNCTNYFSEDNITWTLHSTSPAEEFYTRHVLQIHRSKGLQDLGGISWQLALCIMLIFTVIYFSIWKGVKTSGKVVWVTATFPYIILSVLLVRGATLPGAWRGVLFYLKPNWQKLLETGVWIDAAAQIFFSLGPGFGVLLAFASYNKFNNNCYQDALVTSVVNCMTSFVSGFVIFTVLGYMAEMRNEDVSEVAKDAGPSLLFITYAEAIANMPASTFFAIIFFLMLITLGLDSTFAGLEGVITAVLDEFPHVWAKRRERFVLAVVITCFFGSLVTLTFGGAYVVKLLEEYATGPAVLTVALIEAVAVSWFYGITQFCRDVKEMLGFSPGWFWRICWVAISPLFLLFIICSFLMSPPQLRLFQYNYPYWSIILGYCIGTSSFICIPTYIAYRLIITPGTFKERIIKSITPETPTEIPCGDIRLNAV
Sequence of Histamine H3 receptor (Q9Y5N1 whole entry): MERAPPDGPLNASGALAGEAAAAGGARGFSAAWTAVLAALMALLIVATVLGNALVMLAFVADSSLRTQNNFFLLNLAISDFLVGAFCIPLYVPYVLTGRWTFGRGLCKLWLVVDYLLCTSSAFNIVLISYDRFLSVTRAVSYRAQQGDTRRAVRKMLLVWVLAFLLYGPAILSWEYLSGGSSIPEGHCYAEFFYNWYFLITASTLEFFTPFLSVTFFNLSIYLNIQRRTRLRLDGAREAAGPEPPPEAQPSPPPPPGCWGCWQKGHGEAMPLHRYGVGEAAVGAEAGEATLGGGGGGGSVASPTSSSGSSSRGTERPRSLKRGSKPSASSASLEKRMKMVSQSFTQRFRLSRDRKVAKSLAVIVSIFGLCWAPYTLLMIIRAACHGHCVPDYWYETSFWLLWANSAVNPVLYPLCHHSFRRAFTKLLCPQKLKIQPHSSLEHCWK
Sequence of Sodium-dependent serotonin transporter (Rattus norvegicus, UniProt P31652) (P31652 whole entry): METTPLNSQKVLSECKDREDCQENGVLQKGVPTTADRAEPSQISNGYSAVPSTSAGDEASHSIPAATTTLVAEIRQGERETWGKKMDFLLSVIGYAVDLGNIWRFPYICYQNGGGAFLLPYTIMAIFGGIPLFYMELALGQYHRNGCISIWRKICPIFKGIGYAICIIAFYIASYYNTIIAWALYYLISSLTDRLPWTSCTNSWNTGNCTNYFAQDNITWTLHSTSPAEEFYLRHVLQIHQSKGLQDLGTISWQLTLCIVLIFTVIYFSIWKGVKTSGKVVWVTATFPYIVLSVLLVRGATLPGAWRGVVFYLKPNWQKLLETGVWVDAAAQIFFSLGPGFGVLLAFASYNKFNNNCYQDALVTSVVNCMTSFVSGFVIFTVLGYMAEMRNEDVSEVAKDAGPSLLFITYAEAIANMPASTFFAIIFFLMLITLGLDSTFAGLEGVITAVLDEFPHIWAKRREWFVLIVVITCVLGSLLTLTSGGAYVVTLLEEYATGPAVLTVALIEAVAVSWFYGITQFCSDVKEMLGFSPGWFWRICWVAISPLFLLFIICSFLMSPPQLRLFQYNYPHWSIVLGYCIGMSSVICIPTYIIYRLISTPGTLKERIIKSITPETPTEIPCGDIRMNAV

Regarding `COc1ccc([C@@H]2CN(C)Cc3cc(OCCCN4CCC(F)CC4)ccc32)cc1`, the Ki in [1] amounted to 2.7 nM.

Consider `CNCc1cc(C#CCCN2CCOCC2)ccc1Oc1ccc(SC)cc1`, for which the Ki in data set [2] amounted to 290 nM; in data set [3], 700 nM.

Regarding `CCN(CC)CCCOc1cc2c(cn1)C(c1ccc(Cl)c(Cl)c1)CN(C)C2` (stereo not given), the Ki in data set [1] was found to be 26 nM; on Histamine H3 receptor it was 7 nM.

For `CNCc1cc(C#CCCN2CCOCC2)ccc1Oc1ccc(Cl)cc1`, the concentration at 3 h was determined as 1700 nM in [4] and 40 nM in [7]. Moreover, the concentration at 1 h in data set [5] is 68 nM; in [6], 1380 nM. Also, the concentration at 6 h in data set [8] stood at 28 nM; in data set [9] it was 1660 nM.

On to `CNCc1cc(C#CCCN2CCOCC2)ccc1Oc1cccc(F)c1`, for which the values for the concentration at 3 h in data set [4] and in [7] were 1420 nM and 91 nM, respectively. The concentration at 1 h was 110 nM in [5] and 820 nM in data set [6]. The results for the concentration at 6 h in data set [8] and in data set [9] were 48 nM and 1870 nM, respectively.

Regarding `CNCc1cc(C#CCCN2CCOCC2)ccc1Oc1ccc(C(F)(F)F)cc1`, the concentration at 3 h in data set [4] was determined as 4650 nM; in data set [7], 310 nM. For the same compound, the concentration at 1 h in data set [5] was 240 nM; in data set [6], 1770 nM. For the same compound, the concentration at 6 h was 150 nM in data set [8] and 5400 nM in data set [9].

`CNCc1cc(C#CCCN2CCOCC2)ccc1Oc1ccc(Cl)c(C(F)(F)F)c1`: the concentration at 3 h in data set [4] stood at 1860 nM; in data set [7], 120 nM. Moreover, the concentration at 1 h in data set [5] turned out to be 53 nM; in data set [6], 370 nM. Besides, the values for the concentration at 6 h in [8] and in data set [9] were 110 nM and 3560 nM, respectively.

Turning to `CNCc1cc(C#CCCN2CCSCC2)ccc1Oc1ccc(SC)cc1`, the concentration at 3 h in data set [4] and in data set [7] was 360 nM each time. In addition, the concentration at 1 h in data set [5] worked out at 45 nM; in [6], 87 nM. The concentration at 6 h was 250 nM in data set [8] and 10 nM in [9].

Take `CNCc1cc(C#CCCN(C)C2CC2)ccc1Oc1ccc(SC)cc1`: the concentration at 3 h came out at 220 nM in [4] and 24 nM in data set [7]. For the same compound, the Ki in data set [2] came out at 250 nM; in [3], 400 nM. For the same compound, the concentration at 1 h in data set [5] was 39 nM; in [6], 200 nM. The concentration at 6 h is 12 nM in data set [8] and 240 nM in data set [9].

In data set [1], `CNCc1cc(C#CCCN2CCNC(=O)C2)ccc1Oc1ccc(SC)cc1` displayed an inhibition constant Ki of 1.3 nM. In other words, the single-digit nanomolar range.

Turning to `CNCc1cc(Br)ccc1Oc1ccc(SC)cc1`, the Ki in data set [10] is 0.5 nM; in data set [1] it was 1.7 nM; on Histamine H3 receptor, 9000 nM.

Consider `CNCc1cc(C#CCCN2CCC(F)CC2)ccc1Oc1ccc(SC)cc1`, for which the concentration at 3 h was 63 nM in data set [4] and 8 nM in data set [7]. For the same compound, the figures for the Ki in [2] and in data set [3] were 96 nM and 190 nM, respectively. The concentration at 1 h came out at 23 nM in [5] and 44 nM in data set [6]. Further, the concentration at 6 h was 10 nM in [8] and 130 nM in [9].

As for `CNCc1cc(C#CCCN2CCOCC2)ccc1Oc1ccc(SC)c(C)c1`, the results for the Ki in data set [2] and in [3] were 240 nM and 1000 nM, respectively.

With `CNCc1cc(C#CCCN2CCOCC2)ccc1Oc1cccc(Cl)c1`, the concentration at 3 h in data set [4] was 5130 nM; in [7], 230 nM. Besides, the concentration at 1 h in data set [5] is 180 nM; in data set [6] it was 2370 nM. The figures for the concentration at 6 h in [8] and in [9] were 270 nM and 10100 nM, respectively.

For the compound `CNCc1cc(C#CCCN2CCOCC2)ccc1Oc1ccc(F)cc1Cl`, the results for the concentration at 3 h in data set [4] and in data set [7] were 440 nM and 18 nM, respectively. Besides, the concentration at 1 h in [5] was determined as 30 nM; in data set [6], 270 nM. In addition, the concentration at 6 h stood at 8 nM in data set [8] and 400 nM in [9].

As for `CNCc1cc(C#CCCNC2CC2)ccc1Oc1ccc(SC)cc1`, the figures for the concentration at 3 h in data set [4] and in [7] were 320 nM and 32 nM, respectively. Also, the concentration at 1 h in data set [5] was 17 nM; in data set [6], 120 nM. Also, the concentration at 6 h in data set [8] was found to be 27 nM; in data set [9], 520 nM.

The values above are taken from ChEMBL document CHEMBL1149657, “Benzylamine histamine H(3) antagonists and serotonin reuptake inhibitors” (Bioorg Med Chem Lett, 2007).
